Laboratory results reported in ChEMBL document CHEMBL1268976, “Stereocontrolled facile synthesis and antimicrobial activity of oximes and oxime ethers of diversely substituted bispidines” (2010).
In brackets after ≈: the same amount, converted by molar mass.

Columns and labels:
Assay type in all cases: functional
Aspergillus niger = assay: Antifungal activity against Aspergillus niger by broth microdilution method
Procedure, shortened: (§1)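 Fungal panel of Candida albicans, Candida parapsilosis, Aspergillus niger and Cryptococcus neoformans, tested in vitro by standard NCCLS broth microdilution. The yeast susceptibility reference cited is M27-A.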

Candida albicans = assay: Antifungal activity against Candida albicans by broth microdilution method; procedure, shortened: as §1
Bacillus subtilis = assay: Antibacterial activity against Bacillus subtilis by broth microdilution method
Procedure, shortened: (§2)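 In vitro broth microdilution following the NCCLS standard for bacteria (M7-A5). The test panel was Bacillus subtilis, Staphylococcus aureus, Klebsiella pneumoniae and Pseudomonas aeruginosa.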

Staphylococcus aureus = assay: Antibacterial activity against Staphylococcus aureus by broth microdilution method; procedure, shortened: as §2
Pseudomonas aeruginosa = assay: Antibacterial activity against Pseudomonas aeruginosa by broth microdilution method; procedure, shortened: as §2
Klebsiella pneumoniae = assay: Antibacterial activity against Klebsiella pneumoniae by broth microdilution method; procedure, shortened: as §2
Cryptococcus neoformans = assay: Antimicrobial activity against Cryptococcus neoformans by broth microdilution method; procedure, shortened: as §1
Candida parapsilosis = assay: Antifungal activity against Candida parapsilosis by broth microdilution method; settings: Lodderomyces parapsilosis; procedure, shortened: as §1

| Compound | MIC90 (Aspergillus niger) [µg/mL] | MIC90 (Candida albicans) [µg/mL] | MIC90 (Bacillus subtilis) [µg/mL] | MIC90 (Staphylococcus aureus) [µg/mL] | MIC90 (Pseudomonas aeruginosa) [µg/mL] | MIC90 (Klebsiella pneumoniae) [µg/mL] | MIC90 (Cryptococcus neoformans) [µg/mL] | MIC90 (Candida parapsilosis) [µg/mL] |
| --- | --- | --- | --- | --- | --- | --- | --- | --- |
| CCOc1ccccc1C1NC(c2ccccc2OCC)C2C(=NOC)C1C(c1ccccc1OCC)NC2c1ccccc1OCC (stereo not drawn) | 16 (≈ 24.6 µM) | > 128 | > 128 | > 128 | 32 (≈ 49.2 µM) | > 128 | 16 (≈ 24.6 µM) | 64 (≈ 98.5 µM) |
| COc1ccc(C2NC(c3ccc(OC)cc3)C3C(=NO)C2C(c2ccc(OC)cc2)NC3c2ccc(OC)cc2)cc1 (stereo not drawn) | 16 (≈ 27.6 µM) | > 128 | > 128 | 64 (≈ 110 µM) | 16 (≈ 27.6 µM) | 64 (≈ 110 µM) | 64 (≈ 110 µM) | 64 (≈ 110 µM) |
| CON=C1C2C(c3cccc(Br)c3)NC(c3cccc(Br)c3)C1C(c1cccc(Br)c1)NC2c1cccc(Br)c1 (stereo not drawn) | > 128 | > 128 | > 128 | > 128 | > 128 | > 128 | > 128 | > 128 |
| CCCCOc1ccc(C2NC(c3ccc(OCCCC)cc3)C3C(=NO)C2C(c2ccc(OCCCC)cc2)NC3c2ccc(OCCCC)cc2)cc1 (stereo not drawn) | 32 (≈ 42.8 µM) | > 128 | > 128 | > 128 | 64 (≈ 85.6 µM) | 64 (≈ 85.6 µM) | 32 (≈ 42.8 µM) | > 128 |
| CON=C1C2C(c3ccc(Cl)cc3)NC(c3ccc(Cl)cc3)C1C(c1ccc(Cl)cc1)NC2c1ccc(Cl)cc1 (stereo not drawn) | 16 (≈ 26.2 µM) | 4 (≈ 6.54 µM) | 128 (≈ 209 µM) | 32 (≈ 52.3 µM) | 8 (≈ 13.1 µM) | 4 (≈ 6.54 µM) | > 128 | > 128 |
| CON=C1C2C(c3cccc(Oc4ccccc4)c3)NC(c3cccc(Oc4ccccc4)c3)C1C(c1cccc(Oc3ccccc3)c1)NC2c1cccc(Oc2ccccc2)c1 (stereo not drawn) | 128 (≈ 152 µM) | 64 (≈ 76 µM) | > 128 | > 128 | > 128 | > 128 | > 128 | 128 (≈ 152 µM) |
| GENTAMICIN |  |  | 16 | 4 | 16 | 2 |  |  |
| ON=C1C2C(c3ccc(F)cc3)NC(c3ccc(F)cc3)C1C(c1ccc(F)cc1)NC2c1ccc(F)cc1 (stereo not drawn) | 4 (≈ 7.53 µM) | 4 (≈ 7.53 µM) | 64 (≈ 120 µM) | 16 (≈ 30.1 µM) | 32 (≈ 60.2 µM) | 64 (≈ 120 µM) | 128 (≈ 241 µM) | > 128 |
| CCOc1ccc(C2NC(c3ccc(OCC)cc3)C3C(=NO)C2C(c2ccc(OCC)cc2)NC3c2ccc(OCC)cc2)cc1 (stereo not drawn) | 16 (≈ 25.2 µM) | > 128 | > 128 | > 128 | 32 (≈ 50.3 µM) | 32 (≈ 50.3 µM) | 64 (≈ 101 µM) | > 128 |
| ON=C1C2C(c3cccc(Cl)c3)NC(c3cccc(Cl)c3)C1C(c1cccc(Cl)c1)NC2c1cccc(Cl)c1 (stereo not drawn) | 64 (≈ 107 µM) | > 128 | > 128 | > 128 | 64 (≈ 107 µM) | > 128 | > 128 | > 128 |
| CCc1ccc(C2NC(c3ccc(CC)cc3)C3C(=NO)C2C(c2ccc(CC)cc2)NC3c2ccc(CC)cc2)cc1 (stereo not drawn) | > 128 | > 128 | > 128 | > 128 | 32 (≈ 56 µM) | > 128 | > 128 | 64 (≈ 112 µM) |
| CCCOc1ccc(C2NC(c3ccc(OCCC)cc3)C3C(=NO)C2C(c2ccc(OCCC)cc2)NC3c2ccc(OCCC)cc2)cc1 (stereo not drawn) | 32 (≈ 46.2 µM) | > 128 | > 128 | > 128 | 64 (≈ 92.5 µM) | 64 (≈ 92.5 µM) | 32 (≈ 46.2 µM) | > 128 |
| ON=C1C2C(c3cccc(F)c3)NC(c3cccc(F)c3)C1C(c1cccc(F)c1)NC2c1cccc(F)c1 (stereo not drawn) | 64 (≈ 120 µM) | 32 (≈ 60.2 µM) | 128 (≈ 241 µM) | > 128 | 64 (≈ 120 µM) | 64 (≈ 120 µM) | > 128 | > 128 |
| CON=C1C2C(c3ccccc3Br)NC(c3ccccc3Br)C1C(c1ccccc1Br)NC2c1ccccc1Br (stereo not drawn) | > 128 | > 128 | > 128 | > 128 | > 128 | > 128 | > 128 | 64 (≈ 81.1 µM) |
| ON=C1C2C(c3ccc(Br)cc3)NC(c3ccc(Br)cc3)C1C(c1ccc(Br)cc1)NC2c1ccc(Br)cc1 (stereo not drawn) | > 128 | > 128 | 64 (≈ 82.6 µM) | > 128 | > 128 | 128 (≈ 165 µM) | > 128 | 32 (≈ 41.3 µM) |
| ON=C1C2C(c3ccccc3Cl)NC(c3ccccc3Cl)C1C(c1ccccc1Cl)NC2c1ccccc1Cl (stereo not drawn) | 8 (≈ 13.4 µM) | 16 (≈ 26.8 µM) | > 128 | 64 (≈ 107 µM) | 16 (≈ 26.8 µM) | 32 (≈ 53.6 µM) | 16 (≈ 26.8 µM) | > 128 |

| Compound | MIC90 (Aspergillus niger) [µg/mL] | MIC90 (Candida albicans) [µg/mL] | MIC90 (Bacillus subtilis) [µg/mL] | MIC90 (Staphylococcus aureus) [µg/mL] | MIC90 (Pseudomonas aeruginosa) [µg/mL] | MIC90 (Klebsiella pneumoniae) [µg/mL] | MIC90 (Cryptococcus neoformans) [µg/mL] | MIC90 (Candida parapsilosis) [µg/mL] |
| --- | --- | --- | --- | --- | --- | --- | --- | --- |
| CCOc1ccc(C2NC(c3ccc(OCC)cc3)C3C(=NOC)C2C(c2ccc(OCC)cc2)NC3c2ccc(OCC)cc2)cc1 (stereo not drawn) | 8 (≈ 12.3 µM) | > 128 | > 128 | > 128 | 32 (≈ 49.2 µM) | 32 (≈ 49.2 µM) | 16 (≈ 24.6 µM) | 128 (≈ 197 µM) |
| OC(Cn1cncn1)(Cn1cncn1)c1ccc(F)cc1F [FLUCONAZOLE] | 4 (≈ 13.1 µM) | 1 (≈ 3.27 µM) |  |  |  |  | 2 (≈ 6.53 µM) | 2 (≈ 6.53 µM) |
| CON=C1C2C(c3ccc(OCc4ccccc4)cc3)NC(c3ccc(OCc4ccccc4)cc3)C1C(c1ccc(OCc3ccccc3)cc1)NC2c1ccc(OCc2ccccc2)cc1 (stereo not drawn) | 64 (≈ 71.3 µM) | > 128 | > 128 | > 128 | > 128 | 64 (≈ 71.3 µM) | > 128 | > 128 |
| CCOc1ccccc1C1NC(c2ccccc2OCC)C2C(=NO)C1C(c1ccccc1OCC)NC2c1ccccc1OCC (stereo not drawn) | 32 (≈ 50.3 µM) | > 128 | > 128 | > 128 | 32 (≈ 50.3 µM) | 64 (≈ 101 µM) | 64 (≈ 101 µM) | > 128 |
| CON=C1C2C(c3ccccc3F)NC(c3ccccc3F)C1C(c1ccccc1F)NC2c1ccccc1F (stereo not drawn) | 4 (≈ 7.33 µM) | 8 (≈ 14.7 µM) | 32 (≈ 58.7 µM) | 64 (≈ 117 µM) | 4 (≈ 7.33 µM) | 16 (≈ 29.3 µM) | > 128 | 64 (≈ 117 µM) |
| Cc1ccccc1C1NC(c2ccccc2C)C2C(=NO)C1C(c1ccccc1C)NC2c1ccccc1C (stereo not drawn) | 64 (≈ 124 µM) | 64 (≈ 124 µM) | > 128 | 128 (≈ 248 µM) | 32 (≈ 62.1 µM) | > 128 | > 128 | 8 (≈ 15.5 µM) |
| CON=C1C2C(c3ccc(F)cc3)NC(c3ccc(F)cc3)C1C(c1ccc(F)cc1)NC2c1ccc(F)cc1 (stereo not drawn) | 2 (≈ 3.67 µM) | 2 (≈ 3.67 µM) | 64 (≈ 117 µM) | 8 (≈ 14.7 µM) | 4 (≈ 7.33 µM) | 16 (≈ 29.3 µM) | 32 (≈ 58.7 µM) | > 128 |
| ON=C1C2C(c3ccc(Cl)cc3)NC(c3ccc(Cl)cc3)C1C(c1ccc(Cl)cc1)NC2c1ccc(Cl)cc1 (stereo not drawn) | 64 (≈ 107 µM) | 8 (≈ 13.4 µM) | > 128 | 64 (≈ 107 µM) | 32 (≈ 53.6 µM) | 16 (≈ 26.8 µM) | > 128 | 128 (≈ 214 µM) |
| CON=C1C2C(c3cccc(OC)c3)NC(c3cccc(OC)c3)C1C(c1cccc(OC)c1)NC2c1cccc(OC)c1 (stereo not drawn) | 16 (≈ 26.9 µM) | 128 (≈ 216 µM) | > 128 | 128 (≈ 216 µM) | 64 (≈ 108 µM) | > 128 | 128 (≈ 216 µM) | > 128 |
| ON=C1C2C(c3ccc(OCc4ccccc4)cc3)NC(c3ccc(OCc4ccccc4)cc3)C1C(c1ccc(OCc3ccccc3)cc1)NC2c1ccc(OCc2ccccc2)cc1 (stereo not drawn) | 128 (≈ 145 µM) | > 128 | > 128 | > 128 | > 128 | > 128 | > 128 | > 128 |
| CCCCOc1ccc(C2NC(c3ccc(OCCCC)cc3)C3C(=NOC)C2C(c2ccc(OCCCC)cc2)NC3c2ccc(OCCCC)cc2)cc1 (stereo not drawn) | 32 (≈ 42 µM) | > 128 | > 128 | > 128 | 64 (≈ 84 µM) | 64 (≈ 84 µM) | 32 (≈ 42 µM) | > 128 |
| CSc1ccc(C2NC(c3ccc(SC)cc3)C3C(=NO)C2C(c2ccc(SC)cc2)NC3c2ccc(SC)cc2)cc1 (stereo not drawn) | 16 (≈ 24.8 µM) | 32 (≈ 49.7 µM) | > 128 | > 128 | 16 (≈ 24.8 µM) | 32 (≈ 49.7 µM) | 32 (≈ 49.7 µM) | 32 (≈ 49.7 µM) |
| CON=C1C2C(c3cccc(F)c3)NC(c3cccc(F)c3)C1C(c1cccc(F)c1)NC2c1cccc(F)c1 (stereo not drawn) | 16 (≈ 29.3 µM) | 32 (≈ 58.7 µM) | > 128 | > 128 | 16 (≈ 29.3 µM) | 64 (≈ 117 µM) | > 128 | > 128 |
| ON=C1C2C(c3ccccc3Br)NC(c3ccccc3Br)C1C(c1ccccc1Br)NC2c1ccccc1Br (stereo not drawn) | > 128 | > 128 | > 128 | > 128 | > 128 | > 128 | > 128 | > 128 |
| C=CCOc1ccc(C2NC(c3ccc(OCC=C)cc3)C3C(=NO)C2C(c2ccc(OCC=C)cc2)NC3c2ccc(OCC=C)cc2)cc1 (stereo not drawn) | 64 (≈ 93.6 µM) | > 128 | 128 (≈ 187 µM) | > 128 | > 128 | 64 (≈ 93.6 µM) | > 128 | 64 (≈ 93.6 µM) |
| COc1ccccc1C1NC(c2ccccc2OC)C2C(=NO)C1C(c1ccccc1OC)NC2c1ccccc1OC (stereo not drawn) | 16 (≈ 27.6 µM) | > 128 | > 128 | > 128 | 16 (≈ 27.6 µM) | 64 (≈ 110 µM) | 32 (≈ 55.2 µM) | 32 (≈ 55.2 µM) |
